Reference: article PMC4285304 (Journal of Thrombosis and Haemostasis, 2014)
Where two headings read alike, the source gives them in different places.

Experiments:
[1] = tested on: tissue factor-induced thrombin generation in normal human platelet-poor plasma; assay: Thrombin generation assay; format: biochemical; conditions: for maximal increase in Cmax over baseline / maximal increase in ETP over baseline: absence of rhs-TM, lower concentration range, not significant; for Cmax increase vs. control / ETP increase vs. control: presence of rhs-TM 10 nmol L^−1; for IC50: normal human PPP
Summary of the method: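 Citrated blood (3.12%, 1/10 vol) came from unmedicated healthy donors; PPP was prepared at 1000× g for 20 min at room temperature. Individual-donor PPP was spiked with increasing test compound concentrations (3–948 or 3–1090 nmol L−1) or vehicle, with or without rhs-TM (final 10 nmol L−1). TF was 1.67 pmol L−1 and phospholipid 1.33 μmol L−1 (final). After 5 min at 37 °C, FluCa was added. Calibrated thrombogram gave Cmax and ETP; n = 8–12.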

[2] = tested on: thrombin generation in protein C-deficient human plasma; assay: Thrombin generation assay; format: biochemical; conditions: absence or presence of rhs-TM
Summary of the method: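 Lyophilised protein C-deficient human plasma was spiked with increasing test compound concentrations or vehicle, with or without rhs-TM (final 10 nmol L−1). Thrombin generation was triggered with TF 1.67 pmol L−1 and phospholipid 1.33 μmol L−1 (final), incubated 5 min at 37 °C, and started with FluCa (HEPES, CaCl2, fluorogenic substrate). Fluorescence was calibrated per sample; Cmax and ETP were derived; n = 3.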

[3] = tested on: prothrombin fragment 1+2 generation in normal human platelet-poor plasma; assay: Prothrombin fragment 1+2; format: biochemical; conditions: for F1+2 increase: same concentration range as by the CAT method (melagatran 119–474, dabigatran 136–545 nmol L^−1); for IC50: read-out: F1+2 generation IC50, normal human PPP
[4] = tested on: prothrombin fragment 1+2 generation in protein C-deficient human plasma; assay: Prothrombin fragment 1+2; format: biochemical; conditions: presence of TM
Summary of the method: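 Protein C-deficient human plasma was spiked with test compound (increasing concentrations) or vehicle plus rhs-TM (final 10 nmol L−1), then defibrinated with PefablocFG (final 6 mg mL−1). The CAT-type TF/phospholipid trigger was used, started with Fluo-buffer (HEPES, CaCl2, 5% DMSO, no substrate) and stopped after 12 min with PPACK (final 10 μmol L−1). Samples went into EDTA (final 100 mmol L−1) at 4 °C and were stored at −20 °C. F1+2 was measured by ELISA.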

[5] = tested on: thrombin–antithrombin (TAT) complex; assay: Tissue factor-induced hypercoagulability in rats: plasma TAT levels; format: in vivo; conditions: rat; for effect on TF-induced increase in TAT levels: 0.3 mg kg^−1 i.v., 10 minutes after TF 8 mg kg^−1
plasma fibrinogen = assay: Tissue factor-induced hypercoagulability in rats: fibrinogen levels; format: in vivo; conditions: rat
platelet count = assay: Tissue factor-induced hypercoagulability in rats: platelet count; format: in vivo; conditions: rat
[6] = tested on: activated partial thromboplastin time; assay: Activated partial thromboplastin time; format: in vivo; conditions: rat, 15 minutes after drug, 10 minutes after TF
Summary of the method: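 Male Wistar rats (227–273 g) were fasted overnight and anaesthetised with i.p. pentobarbital-Na (80–100 mg kg−1). Test compound in 0.9% NaCl (0.001–0.3 mg kg−1) or vehicle (1 mL kg−1) was given i.v., then 5 min later recombinant TF (8 mg kg−1) or vehicle (sham) was given as a slow i.v. bolus. Citrated aortic blood was drawn 10 min after TF. APTT was measured on PPP by ball coagulometer, as fold over baseline; n = 10.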

[7] = Plasma concentrations of rivaroxaban and melagatran in rats; format: in vivo; conditions: rat, 15 minutes after drug, 10 minutes after TF
thrombin bound to TM = conditions: cited from earlier work
prothrombin time = assay: Prothrombin time; format: in vivo; conditions: rat; for PT prolongation: 15 minutes after drug, 10 minutes after TF
Summary of the method: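 Rats (male Wistar, 227–273 g) were fasted overnight and anaesthetised with i.p. pentobarbital-Na (80–100 mg kg−1). Test compound in PEG:H2O:glycerol (996:100:60 g), 0.001–0.3 mg kg−1, or vehicle (1 mL kg−1) was given i.v. After 5 min, TF (8 mg kg−1) or vehicle (sham) was given as a slow i.v. bolus. Citrated aortic blood was taken 10 min later. PT on PPP by ball coagulometer, expressed as fold over baseline; n = 10.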

[8] = tested on: mortality of treated animals; conditions: TF-induced hypercoagulation; cited from earlier work
[9] = melagatran at 119–474 nmol L^−1
[10] = read-out: Cmax IC50, peak thrombin generation, +TM (rhs-TM 10 nmol L^−1)
[11] = read-out: Cmax IC50, peak thrombin generation, −TM (absence of rhs-TM)
[12] = read-out: ETP IC50, endogenous thrombin potential, +TM (rhs-TM 10 nmol L^−1)
[13] = read-out: ETP IC50, endogenous thrombin potential, −TM (absence of rhs-TM)
[14] = presence of rhs-TM 10 nmol L^−1
[15] = whole dose range tested (0.001–0.3 mg kg^−1 i.v.)

Row | Structure (SMILES) | maximal increase in Cmax over baseline [1] | maximal increase in ETP over baseline [1] | IC50 [1, 10] | IC50 [1, 11] | IC50 [1, 12] | IC50 [1, 13] | increase in ETP or Cmax [2] | F1+2 increase [3, 14] | IC50 ([3]; absence of rhs-TM) | generation of F1+2 [4] | effect on TF-induced increase in TAT levels [5] | increase in the affinity of the thrombin inhibitor for the thrombin bound to TM (thrombin bound to TM) | further results
1 | N=C(N)c1ccc(CNC(=O)[C@@H]2CCN2C(=O)[C@H](NCC(=O)O)C2CCCCC2)cc1 [Melagatran] | 8% | 6% | > 950 nM | 940 ± 79 nM | > 950 nM | 732 ± 43 nM | No increase | 1.8–2.0 fold | 368 ± 40 nM | concentration-dependently inhibited | reduced | twofold increase | Cmax increase vs. control [1, 9]: 2.2–2.7 fold; ETP increase vs. control [1, 9]: 1.9–2.2 fold; TAT increase vs. TF control ([5]; 0.01 mg kg^−1 i.v., P < 0.01): 1.6 fold; fibrinogen levels (plasma fibrinogen; 0.03 mg kg^−1 i.v., TF control 2.34 ± 0.08 g L^−1, P < 0.001): 1.41 ± 0.20 g/L; platelet count (platelet count; 0.01 mg kg^−1 i.v., TF control 644 × 10^3 μL^−1): 559000 µL⁻¹; APTT prolongation ([6]; 0.001 mg kg^−1 i.v.): 1.26 ± 0.05 x-fold over baseline; APTT prolongation ([6]; 0.003 mg kg^−1 i.v.): 1.34 ± 0.05 x-fold over baseline; APTT prolongation ([6]; 0.01 mg kg^−1 i.v.): 1.68 ± 0.03 x-fold over baseline; APTT prolongation ([6]; 0.03 mg kg^−1 i.v.): 2.17 ± 0.23 x-fold over baseline; APTT prolongation ([6]; 0.1 mg kg^−1 i.v.): 2.08 ± 0.18 x-fold over baseline; APTT prolongation ([6]; 0.3 mg kg^−1 i.v.): 3.11 ± 0.27 x-fold over baseline; Plasma concentration ([7]; 0.01 mg kg^−1 i.v.): 19.2 ± 0.9 ng/mL; Plasma concentration ([7]; 0.3 mg kg^−1 i.v.): 524.7 ± 26.1 ng/mL
2 | N=C(N)NCCCNC(=O)[C@@H]1CCCCN1C(=O)[C@@H](CC1CCCCC1)NCC(=O)O [inogatran] |  |  |  |  |  |  |  |  |  |  |  | twofold increase | 
3 | O=C(NC[C@H]1CN(c2ccc(N3CCOCC3=O)cc2)C(=O)O1)c1ccc(Cl)s1 [Rivaroxaban] |  |  | 44 ± 6 nM | 66 ± 5 nM | 57 ± 8 nM | 697 ± 106 nM |  |  | 12 ± 7 nM | concentration-dependently inhibited | complete inhibition |  | IC50 [3, 14]: 14 ± 7 nM; fibrinogen concentration (plasma fibrinogen; [15]): not affected; platelet count (platelet count; [15]): not affected; PT prolongation (prothrombin time; 0.001 mg kg^−1 i.v.): 1.00 ± 0.04 x-fold over baseline; PT prolongation (prothrombin time; 0.003 mg kg^−1 i.v.): 1.02 ± 0.02 x-fold over baseline; PT prolongation (prothrombin time; 0.01 mg kg^−1 i.v.): 0.96 ± 0.02 x-fold over baseline; PT prolongation (prothrombin time; 0.03 mg kg^−1 i.v.): 1.03 ± 0.02 x-fold over baseline; PT prolongation (prothrombin time; 0.1 mg kg^−1 i.v.): 1.26 ± 0.06 x-fold over baseline; PT prolongation (prothrombin time; 0.3 mg kg^−1 i.v.): 1.92 ± 0.05 x-fold over baseline; prolongation of PT over the dose range (prothrombin time; dose range 0.001–0.3 mg kg^−1 i.v.): 1.0–1.9 fold over baseline
4 | [H]/N=C(/N)c1ccc(NCc2nc3cc(C(=O)N(CCC(=O)O)c4ccccn4)ccc3n2C)cc1 [Dabigatran] | 11% | 5% | > 1090 nM | 976 ± 71 nM | > 1090 nM | 722 ± 44 nM | No increase | 1.6–1.9 fold | 387 ± 63 nM | concentration-dependently inhibited |  |  | Cmax increase vs. control ([1]; dabigatran at 68–545 nmol L^−1): 2.0–3.3 fold; ETP increase vs. control ([1]; dabigatran at 136–545 nmol L^−1): 2.2–2.6 fold
5 | CCOC(=O)CN[C@@H](C(=O)N1CC[C@H]1C(=O)NCc1ccc(/C(N)=N\O)cc1)C1CCCCC1 [ximelagatran] |  |  |  |  |  |  |  |  |  |  |  |  | mortality rate, dose-dependent [8]: up to 67%; mortality rate, time-dependent [8]: ≤ 88%
